System: MS2 coat protein
Test: apparent Kd, MS2 coat protein; higher = weaker binding; RNA-MaP array; FMN 200 µM where present
How it was run: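 The titrant was SNAP-549-labelled MS2 coat protein, run from 0.7 or 1.5 nM in doubling steps to 3 µM. It was applied to designs transcribed by stalled E. coli RNA polymerase on Illumina sequencing-chip clusters, without ligand first and then with constant ligand, in 100 mM Tris-HCl pH 7.5, 80 mM KCl, 4 mM MgCl2, BSA, DTT, yeast tRNA and Tween-20. The apparent Kd is the median of filtered per-cluster binding-curve fits, with green signal normalised to red-channel RNA signal and control-cluster median Fmax.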

[1] = designed as: OFF switch for flavin mononucleotide, no ligand
[2] = ligand present: flavin mononucleotide, designed as: OFF switch for flavin mononucleotide
[3] = designed as: ON switch for flavin mononucleotide, no ligand
[4] = ligand present: flavin mononucleotide, designed as: ON switch for flavin mononucleotide

Sequence | apparent Kd [1] [nM] | apparent Kd [2] [nM] | apparent Kd [3] [nM] | apparent Kd [4] [nM]
UCGGCGCGAGGAUAUACGUUUGCGCUUUUUCGUUUUUGUGUACAUGAGGAUCACCCAUGUAGAAGGCGCGCCGC | 16.4 | 19.8 | – | –
ACAUACAUUCGAGGAUAUCGGUGAACAAAUUAACGAGAAGGCGAUAUAAUUUUUAAUCUUAUGAACAUGAGGAUCACCCAUGUA | – | – | 22.3 | 20.4
CUCUAUCAUGUAGGAUAUGCGUGUCGAAGCUAUGCAGAAGGACAUGAGGAUCACCCAUGUCUUUCUGUCUGCGGACGGACAGGG | 14.9 | 18.2 | – | –
ACUAUACGAGGAUAUACUGUCAGGCCUCAGACAUAAAUAAGACAUGAGGAUCACCCAUGUAGAAGGCGUUUACU | 31.3 | 48 | – | –
GUCAGCUCGUGAGGAUAUACAACACUGCUUCGGCAGUGUAUUAAGAUCACAUGAGGAUCACCCAUGUAGAAGGCACGAUCUGAU | 13.6 | 220 | – | –
GUAUCGUGAGGAUAUCAUGAUUGACUUAGUUUAUGUCAGCGUGAGAAGGCACAUGAGGAUCACCCAUGUGAUUA | 24.7 | 54.9 | – | –
GCGCAUUUAAGAUUUAUAUAAUUGUCAGAAGGUGAAAAGACGACAUGAGGAUCACCCAUGUAAUUCAAGGAUAUGAUUUAGCGC | – | – | 34.3 | 13.3
UAAAUUUUAUGAUAUUAUGACAUUAGAAGGCUAUACAUGUUGAUACAUGAGGAUCACCCAUGUAUAGAGGAUAUAGACAAUUAU | 44.1 | 100 | – | –
GUGGUACAUGAGGAUCACCCAUGUUAGGAUAUCGCGUGAGGUAAAACUUACACACACACGAGAAGGGACGACAU | 88.6 | 56.2 | – | –
CAGCUGAAAGUCAGGAUAUCUAGAGCCUCGGCUCUAGAGAAGGGACAUGAGGAUCACCCAUGUCACUCCAGCUG | 18.4 | 20 | – | –
UUUUAAUAAUAGAAGGAGGACUUCAUGAGGAUCACCCAUGUGUUAGUACUUAGGAUAUGUAAUAACAUGAGGAUCACCCAUGUC | – | – | 44 | 42.4
UGGUACUAGGCAGGAUAUGGGAAGAUACAUGAGGAUCACCCAUGUUUAAGAAUGCCGAGAGGCAACUAGAAGGCCCUAGUACCU | – | – | 719 | 620
UGUAUGGACAGAGGAUAUACGGAUAGGAUCUACUAUCUUCCUUAAAUAACAUGAGGAUCACCCAUGUAGAAGGCUGUCCAUACU | 19 | 74.7 | – | –
UCCAAAUCGUAGAAGGGUGACAUGAGGAUCACCCAUGUGCAGCAGCCGUGAAUGGCCAUGCUGCCACAGGAUAUACGAUGGAGU | – | – | 49 | 43
GUAUGGAUUACAGGAUAUGUUAGUUUUAAGUGUAUUGGUUAUUACUUAAUUACAGAAGGGUAUUACAUGAGGAUCACCCAUGUA | – | – | 16 | 11.5
CCAGAUAUGUGAGGAUAUAGAGUGGAAUACACUCUAGAAGGUAUGUGAAAACAUGAGGAUCACCCAUGUGAUUGAUUAUCUGGA | – | – | 28.2 | 27.3
CUCUUGUGAGGAUAUCAGUAGUAAAAAAAUAAAAUUACUACUGAGAAGGCACAUGAGGAUCACCCAUGUCUUUC | 211 | 158 | – | –
CGGUCGAUAUCAGGAUAUCGUUUAAUUACAUGAGGAUCACCCAUGUUGACAAGGAAUAUAACUUGCGAGAAGGGAUUACGAUCG | – | – | 9.33 | 6.47
AUAUUUGUUUAGAAGGACAUGAGGAUCACCCAUGUCGCUGGGCGCGGGAAACCGUGCGCGGCCAUGUAGGAUAUAGGGAGAUAU | 38.7 | 24.3 | – | –
GGGUACAUCGGAGGAUAUAAUGUAAAUACAUGAGGAUCACCCAUGUCGAUGGAGACAUCGGAGAUUGAGAAGGCCGAUGUACCG | – | – | 110 | 38.4
GCCAUCGCAUGAGGAUAUGCUCCCGUUUCGGGAGCAGAAGGCAUGUCACAAGACAUGAGGAUCACCCAUGUAGUUAAGAUGGCA | – | – | 194 | 8.52
GUAGCAUUCUGAGGAUAUUCAUAUAAUAAAUAAACAUGAGGAUCACCCAUGUGGCGAAAGCCUUGGGAGAAGGCAGUAUGCUAC | – | – | 660 | 42.1
AGCGUACAUGUUAGGAUAUGCUGUAGGAAUACUCAGCAGAAGGAACAUGAGGAUCACCCAUGUUUGUCCGUUCU | 14.5 | 23.9 | – | –
AGCUUGAGAGGAUAUACUUGAGUGAUAAAAGUCUGAUAACUACAUGAGGAUCACCCAUGUAGAAGGCUCUAGCA | 18.3 | 47.8 | – | –
CUCAUGUCAGGAUAUCAGUAGUAAAAAAAUAAAAUUACUACUGAGAAGGGACAUGAGGAUCACCCAUGUCCGGG | 20.4 | 18.4 | – | –
UGUCGGAGCAGAGGAUAUUACAUGAGGAUCACCCAUGUAUGAACCAACAGCUGGAAACAGCAAUGUAAGAAGGCUGCUCCGACA | 10.4 | 131 | – | –
UGGUACAUCGGAGGAUAUCAUGUAAAUACAUGAGGAUCACCCAUGUCGAUGGAGACAUCGGAGAUUGAGAAGGCCGAUGUACCG | – | – | 166 | 8.66
GCCCAACAUGAGGAUCACCCAUGUAAGGAUAUUGGAUGUGUGUGGAAACAUAUAUAAACGAGAAGGUACAGGGC | 38.4 | 28.9 | – | –

Sequence | apparent Kd [1] [nM] | apparent Kd [2] [nM] | apparent Kd [3] [nM] | apparent Kd [4] [nM]
UGGUACUAGGGAGGAUAUGCGAAGAUACAUGAGGAUCACCCAUGUUUAAGAAUGCCGAGAGGCAACUAGAAGGCCCUAGUACCU | – | – | 8.5 | 5.38
UUGAGGUAGGAGAAGGACAGAGGCGGAAACACAAACAUGAGGAUCACCCAUGUAGGAUAUCCUACCUAACGAGGAUACCUCAAG | 14.7 | 26.7 | – | –
CCGCUGUUAGGAUAUCUGAAGCUUCAAUGGAAGUCUUCAUUGGAGAAGGGACAUGAGGAUCACCCAUGUAGGGA | 192 | 253 | – | –
AGUUUUUAUGUCAGGAUAUCAGUAGGUCUCCCGGAUGAGAAGGGACAUGAGGAUCACCCAUGUAACCAAAGAGC | 15.6 | 18.5 | – | –
GAGCGGAUGUCAGGAUAUCGCCGCGUGAAAAGGCGAGAAGGGACAUGAGGAUCACCCAUGUACUCAUAGGGCCAGCUUGGGCUA | 9.71 | 29.1 | – | –
UGGUGUGAGCUAUCACAUGACUGGGAGGAUAUGACAUGAGGAUCACCCAUGUGGGAUCUAAAUUGUCAGAAGGCUCGAUCUGGG | 750 | 208 | – | –
GGAAAGCGAGGAUAUACAUGAGGAUCACCCAUGUUAACAAACAAACAAACAAACAAAAGUAGAAGGCGCAAAAU | 37 | 36.5 | – | –
UUAUUAUAUGUAGGAUAUGCAUAUUAUUAUUAUGCAGAAGGACAUGAGGAUCACCCAUGUAUAUUGUUGUUGUAUAUUAUAUAU | 25.1 | 30.4 | – | –
UCAUGAAGGAUAGGAUAUGGACAUGAGGAUCACCCAUGUACAUGGGAAUGAAUACUGAAUUUGUACUAGAAGGGUUACAUAAAU | 56.4 | 37 | – | –
UAAAAGACUAGUAUGGUAACGAUCACAUGAGGAUCACCCAUGUAGGAUAUGAGCAGAAAAUCUGCUCAGAAGGACAUGCUAGUC | 5.8 | 9.08 | – | –
UUACGUACGUAUGAGGAUAUCCAUAAUAAGACAUGAGGAUCACCCAUGUAAACAAAACAAUAAUGGGAGAAGGCAUACGUACGAA | – | – | 64.1 | 101
CUAAGUGCCGGAGGAUAUACAUGAGGAUCACCCAUGUCAGUCUGUUUACAUGUAGAAGGCCGGCGAACAAAGAACUUGCCACGA | 43.8 | 242 | – | –
CGUAGGAUGCAGAAGGCAUGAACAUGAGGAUCACCCAUGUUAAAAGACAUGAGGAUAUGCAUCCUACGAAAAGUGCGAAAGCAC | – | – | 5.15 | 4.54
AUCUAAGAAUUAAUUGUGACAGUGAGAAGGCUAUAGUAUGUGACCGACAUGAGGAUCACCCAUGUAGAGGAUAUCACUUGCUAC | 71.8 | 335 | – | –
GCUCACCGUCAGAAGGUACUUAAAAGUUGUGAGUAAGGAUAUGACAUGAGGAUCACCCAUGUAAACGUGGACUUUCACAUACAU | 13.5 | 59.1 | – | –
GUAGCUAUCGGAGGAUAUUCAUGAUACAUGAGGAUCACCCAUGUUAAAGUGGGAGAAGGCCGAUAGCUACAAGAGCGAAAGCUC | – | – | 44.8 | 6.87
AAAAAGGGAGGAUAUACAUGAGGAUCACCCAUGUAAAAAAAAACAAAAAAAAAAAAAAGUAGAAGGCCCAAAAA | 54.8 | 47.8 | – | –
GCCCUCGCUGAGGAUAUUAUCUGGCUCGACUGAUAAGAAGGCAGUACAUGAGGAUCACCCAUGUGGUUCGUUCG | 50.5 | 142 | – | –
GGGCAACAUGAGGAUCACCCAUGUGAGGAUAUGGGCCCGGGCCCGAAAGGGCCCGGGCCCAGAAGGCACAGCCC | 17.9 | 17.1 | – | –
AAUUCGGCAGGAUAUACAUGAGGAUCACCCAUGUAAAUUUUUCGUUUAACUUGAAUGUGUAGAAGGGCCAUUUA | – | 22.6 | – | –
GGCGGACGAAACAUGAGGAUCACCCAUGUGUUAUAAUUAAUAUAGGAUAUGUUUAUACUUUUUGGGCAGAAGGAUGAUAAUGCC | – | – | 18.5 | 16.2
CGAUGACAUAGUCAUCCGUAACGGACAUGAGGAUCACCCAUGUAGGAUAUGCUACUCAACGAGUAGCAGAAGGACAUGAGUCUU | 38.3 | 347 | – | –
GGCGGGCGGGAGGAUAUUCGGGCUGUUUGGCUUGGAGAAGGCUCGACAUGAGGAUCACCCAUGUUUGGGUCGUC | 18 | 37.8 | – | –
CAGCAAAAGUAGAAGGCAGUACUGAUUCAGUACUGAGGAUAUACAUGAGGAUCACCCAUGUGUUCCAGCUGAAUAAUAAAAUAA | 8.89 | 116 | – | –
GGAAAACAUGAGGAUCACCCAUGUGAGGAUAUCGAUGUCCAGAGAGAGGUGCGGGACUCGAGAAGGCACUUGGA | 44.5 | 87.5 | – | –
AAAAAAAAAACUCAGGAUAUAGAUCGUUGAACAUGAGGAUCACCCAUGUAGUGAAAAGCGAAAAACUAGAAGGGAGGAAAAAAAAA | – | – | 28.9 | 19.8
GCAAGGCAUGUAGGAUAUCGAGCUCAAAGAGCUCGAGAAGGACAUGAGGAUCACCCAUGUGCUCACAGACAGUGAGCGCCUUGC | 18.4 | 44.4 | – | –
